Laboratory results taken from ChEMBL document CHEMBL4371072, “Structure-Activity Relationship Studies and Plasmodium Life Cycle Profiling Identifies Pan-Active N-Aryl-3-trifluoromethyl Pyrido[1,2- a]benzimidazoles Which Are Efficacious in an in Vivo Mouse Model of Malaria” (J Med Chem, 2019).

Assays:
Plasmodium falciparum [1] = assay: Ratio of IC50 for early stage of Plasmodium falciparum NF54-PfS16-GFP-Luc gametocytes to IC50 for late stage of Plasmodium falciparum NF54-Mal8p1.16-GFP-Luc gametocytes; assay type: functional
CHO = assay: Cytotoxicity against CHO cells after 48 hrs by MTT assay; assay type: cell-based; settings: Cricetulus griseus
Plasmodium falciparum [2] = assay: (§1) Antiplasmodial activity against chloroquine-sensitive asexual blood stage of Plasmodium falciparum NF54 infected in human RBC assessed as reduction in [3H]hypoxanthine incorporation preincubated for 48 hrs followed by [3H]hypoxanthine addition measured after 24 hrs by liquid scintillation counting method; assay type: functional, organism-based
Outline: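 Asexual blood-stage P. falciparum NF54 assay, run as a modified [3H]-hypoxanthine incorporation assay. Values are the mean of n ≥ 2 assays; determinations differing more than 3-fold were excluded. Chloroquine and artesunate served as controls.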

Plasmodium falciparum [3] = assay: Ratio of IC50 for late stage of Plasmodium falciparum NF54-Mal8p1.16-GFP-Luc gametocytes to IC50 for early stage of Plasmodium falciparum NF54-PfS16-GFP-Luc gametocytes; assay type: functional
Plasmodium falciparum [4] = assay: Antiplasmodial activity against chloroquine-sensitive final late stage of Plasmodium falciparum NF54-Mal8p1.16-GFP-Luc gametocytes after 24 hrs by BacTiter-Glo assay; assay type: functional, organism-based; settings: NF54, 24 h
Outline: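 Late-stage PfNF54 gametocytes produced in vitro; gametocytocidal IC50 via luciferase reporter and ATP bioluminescence platforms; n=3 independent biological replicates in technical triplicates, ± S.E.M.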

[5] = Metabolic stability in human liver microsomes assessed as parent compound remaining at 0.1 uM after 30 mins in presence of NADPH by LC-MS/MS analysis
[6] = Half life in human liver microsomes at 0.1 uM in presence of NADPH by LC-MS/MS analysis
[7] = Selectivity index, ratio of IC50 for CHO cells to IC50 for chloroquine-sensitive asexual blood stage of Plasmodium falciparum NF54 infected in human RBC; assay type: toxicity; settings: Chinese hamster, read-out: Ratio IC50
Outline: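 Selectivity index taken as the ratio of the CHO-cell IC50 to the P. falciparum NF54 IC50.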

[8] = Half life in Balb/c mouse liver microsomes at 0.1 uM in presence of NADPH by LC-MS/MS analysis
[9] = Metabolic stability in Balb/c mouse liver microsomes assessed as parent compound remaining at 0.1 uM after 30 mins in presence of NADPH by LC-MS/MS analysis
[10] = Half life in C57B1/6 mouse at 2 mg/kg, iv by LC-MS/MS analysis; assay type: ADME, organism-based; settings: in vivo
Outline: (§2)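 Mouse IV PK: C57B1/6 mice (n=2) given 2 mg/kg intravenously as a solution in dimethylacetamide, polyethylene glycol and propylene glycol/ethanol (4:1) at ratio 1:3:6. Blood concentrations followed over time; values are means of 2 mice.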

hERG (KCNH2) [11] = molecular target: T1, hERG (KCNH2) (Homo sapiens, UniProt Q12809); assay: Inhibition of human ERG expressed in CHO cells assessed as reduction in peak channel current at 0.3 uM by IonWork patch-clamp electrophysiology method relative to control; assay type: cell-based; settings: CHO cells expressing human ERG
[12] = molecular target: Voltage-gated inwardly rectifying potassium channel KCNH2 (Homo sapiens, UniProt Q12809); assay: Inhibition of human ERG expressed in CHO cells assessed as reduction in peak channel current by IonWork patch-clamp electrophysiology method; assay type: cell-based
[13] = Lipophilicity, log D of the compound; assay type: physicochemical; settings: octanol/water
Outline: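 LogD computed with ChemDraw 16.0.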

Plasmodium berghei [14] = assay: Antimalarial activity against GFP-fused Plasmodium berghei ANKA infected in NMRI mouse assessed as host mean survival time at 50 mg/kg, po administered consecutively at 4, 24, 48 and 72 hrs post infection; assay type: functional
Outline: (§3)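 NMRI mice infected intravenously with P. berghei; oral treatment at 4, 24, 48 and 72 h post-infection (4 x 50 mg/kg), vehicle to controls; reference drug 4 x 30 mg/kg orally on four consecutive days. Parasitemia compared with untreated controls; mean survival days recorded; cure if no parasitemia 30 days after treatment.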

[15] = Clearance in C57B1/6 mouse at 2 mg/kg, iv by LC-MS/MS analysis; assay type: ADME, organism-based; settings: in vivo; outline: as §2
hERG (KCNH2) [16] = molecular target: T1, hERG (KCNH2); assay: Inhibition of human ERG expressed in CHO cells assessed as reduction in peak channel current at 10 uM by IonWork patch-clamp electrophysiology method relative to control; assay type: cell-based; settings: CHO cells expressing human ERG
Outline: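 hERG potassium channel profiled by IonWorks patch-clamp electrophysiology, with 10 μM as the highest concentration tested. Values are the mean of 3 results from experiments run as biological and technical triplicates.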

[17] = Time at which blood concentration stays above in vitro antiplasmodial Plasmodium falciparum NF54 IC50 in C57B1/6 mouse at 20 mg/kg, po; assay type: ADME, organism-based; settings: in vivo
[18] = Resistance index, ratio of IC50 for chloroquine-resistant asexual blood stage of Plasmodium falciparum K1 infected in human RBC to IC50 for chloroquine-sensitive asexual blood stage of Plasmodium falciparum NF54 infected in human RBC; assay type: functional
Plasmodium falciparum [19] = assay: as §1, with “chloroquine-resistant” for “chloroquine-sensitive”, “K1” for “NF54”; assay type: functional, organism-based
Outline: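 Asexual blood-stage P. falciparum K1 (multidrug resistant) screened by modified [3H]-hypoxanthine incorporation assay; IC50 as mean of n ≥ 2 assays, replicates differing above 3-fold excluded; chloroquine and artesunate controls.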

[20] = Volume of distribution in C57B1/6 mouse at 2 mg/kg, iv by LC-MS/MS analysis; assay type: ADME, organism-based; settings: in vivo; outline: as §2
Plasmodium berghei [21] = assay: Antimalarial activity against liver stage form of luciferase transfected Plasmodium berghei sporozoites infected in human HuH7 cells preincubated with host cells for 1 hr followed by plasmodial infection and measured after 48 hrs by bioluminescence method; assay type: functional, organism-based; settings: Huh-7
[22] = Oral bioavailability in C57B1/6 mouse at 20 mg/kg by LC-MS/MS analysis; assay type: ADME, organism-based; settings: in vivo
Outline: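 Oral bioavailability from C57B1/6 mice dosed 20 mg/kg orally (n=3), referenced to a separate intravenous set at 2 mg/kg (n=2) formulated in dimethylacetamide/polyethylene glycol/propylene glycol–ethanol (4:1), ratio 1:3:6.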

[23] = AUC (0 to infinity) in C57B1/6 mouse at 2 mg/kg, iv by LC-MS/MS analysis; assay type: ADME, organism-based; set-up: dose 2 mg/kg, route intravenous, time infinity; settings: in vivo; outline: as §2
[24] = Cmax in C57B1/6 mouse at 20 mg/kg, po by LC-MS/MS analysis; assay type: ADME, organism-based; set-up: dose 20 mg/kg, route oral; settings: in vivo
Outline: (§4)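 Mouse oral PK: C57B1/6 mice (n=3) dosed orally at 20 mg/kg. Blood concentrations followed over time; values are means of 3 mice.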

[25] = Ratio of Cmax in C57B1/6 mouse at 20 mg/kg, po to IC50 for chloroquine-sensitive asexual blood stage of Plasmodium falciparum NF54 infected in human RBC; assay type: ADME, organism-based; settings: in vivo
[26] = AUC (0 to infinity) in C57B1/6 mouse at 20 mg/kg, po by LC-MS/MS analysis; assay type: ADME, organism-based; set-up: dose 20 mg/kg, time infinity, route oral; settings: in vivo; outline: as §4
[27] = Solubility of the compound; assay type: physicochemical
[28] = Half life in C57B1/6 mouse at 20 mg/kg, po by LC-MS/MS analysis; assay type: ADME, organism-based; settings: in vivo; outline: as §4
[29] = Tmax in C57B1/6 mouse at 20 mg/kg, po by LC-MS/MS analysis; assay type: ADME, organism-based; settings: in vivo; outline: as §4
Plasmodium berghei [30] = assay: Antimalarial activity against GFP-fused Plasmodium berghei ANKA infected in NMRI mouse assessed as inhibition of parasitemia at 50 mg/kg, po administered consecutively at 4, 24, 48 and 72 hrs post infection by flow cytometry relative to control; assay type: functional
Outline: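 NMRI mice infected intravenously with P. berghei; oral treatment at 50 mg/kg given 4, 24, 48 and 72 h post-infection (4 x 50 mg/kg). Control mice received vehicle only. Parasitemia of treated animals compared with that of untreated controls. Mice counted as cured if no parasitemia was detected 30 days after treatment.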

Hemozoin = assay: Inhibition of beta hematin formation after 5 hrs by NP40 detergent-based assay
Plasmodium berghei [31] = assay: Antimalarial activity against GFP-fused Plasmodium berghei ANKA infected in NMRI mouse assessed as host mean survival time at 30 mg/kg, po administered for 4 consecutive days; assay type: functional; outline: as §3

T1 sequence (Q12809 whole entry): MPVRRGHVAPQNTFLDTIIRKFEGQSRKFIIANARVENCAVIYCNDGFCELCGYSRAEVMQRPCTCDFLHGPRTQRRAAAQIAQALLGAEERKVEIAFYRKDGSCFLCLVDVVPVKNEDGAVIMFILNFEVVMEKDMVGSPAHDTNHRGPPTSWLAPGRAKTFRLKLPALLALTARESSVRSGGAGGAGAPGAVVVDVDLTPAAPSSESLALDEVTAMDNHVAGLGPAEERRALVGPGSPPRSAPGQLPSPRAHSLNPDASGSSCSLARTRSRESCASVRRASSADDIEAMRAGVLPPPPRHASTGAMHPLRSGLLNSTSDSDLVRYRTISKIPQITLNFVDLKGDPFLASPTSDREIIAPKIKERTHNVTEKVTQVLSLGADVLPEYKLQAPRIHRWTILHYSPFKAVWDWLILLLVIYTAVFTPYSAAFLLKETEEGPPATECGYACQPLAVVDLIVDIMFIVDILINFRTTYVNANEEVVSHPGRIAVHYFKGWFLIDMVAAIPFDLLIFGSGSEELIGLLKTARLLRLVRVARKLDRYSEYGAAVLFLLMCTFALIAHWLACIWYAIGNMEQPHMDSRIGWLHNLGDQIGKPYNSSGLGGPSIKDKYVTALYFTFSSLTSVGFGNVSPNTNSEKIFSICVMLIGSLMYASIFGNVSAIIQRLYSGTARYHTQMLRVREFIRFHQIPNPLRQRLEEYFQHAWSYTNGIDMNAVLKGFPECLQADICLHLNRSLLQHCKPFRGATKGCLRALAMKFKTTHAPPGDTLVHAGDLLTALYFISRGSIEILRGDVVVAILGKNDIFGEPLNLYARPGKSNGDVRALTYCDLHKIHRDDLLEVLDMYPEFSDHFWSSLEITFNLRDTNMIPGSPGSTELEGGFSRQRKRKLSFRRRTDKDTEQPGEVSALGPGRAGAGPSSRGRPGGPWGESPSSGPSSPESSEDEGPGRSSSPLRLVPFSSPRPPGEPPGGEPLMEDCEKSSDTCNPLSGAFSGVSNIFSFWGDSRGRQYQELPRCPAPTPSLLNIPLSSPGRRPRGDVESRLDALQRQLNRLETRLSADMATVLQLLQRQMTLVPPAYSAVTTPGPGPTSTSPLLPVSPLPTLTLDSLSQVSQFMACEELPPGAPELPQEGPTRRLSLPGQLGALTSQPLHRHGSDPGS
Sequence of Voltage-gated inwardly rectifying potassium channel KCNH2 (Q12809 whole entry): as above

SMILES	Ratio IC50 (Plasmodium falciparum [1])	IC50 (CHO) [nM]	IC50 (Plasmodium falciparum [2]) [nM]	Ratio IC50 (Plasmodium falciparum [3])	IC50 (Plasmodium falciparum [4]) [nM]	remaining at 0.5 h, 0.1 µM ([5]; microsomes) [%]	half-life at 0.1 µM ([6]; microsomes) [h]	selectivity ratio [7]	half-life at 0.1 µM ([8]; microsomes) [h]	remaining at 0.5 h, 0.1 µM ([9]; microsomes) [%]	inhibition at 0.3 µM (hERG (KCNH2) [11]) [%]	IC50 [12] [nM]	inhibition at 10 µM (hERG (KCNH2) [16]) [%]	Ratio IC50 [18]	IC50 (Plasmodium falciparum [19]) [nM]	remaining at 0.5 h, 0.1 µM ([5]; liver microsomes) [%]	IC50 (Plasmodium berghei [21]) [nM]	half-life at 0.1 µM ([6]; liver microsomes) [h]	half-life at 0.1 µM ([8]; liver microsomes) [h]	remaining at 0.5 h, 0.1 µM ([9]; liver microsomes) [%]	other results
Cc1ccc(CNc2cc(C(F)(F)F)c(C#N)c3nc4cc(Cl)c(Cl)cc4n23)cc1	0.2	6060	400	6	600	91	> 2.5	15	0.933	69	–	–	–	–	–	–	–	–	–	–	–
N#Cc1c(C(F)(F)F)cc(Nc2ccc(OC(F)(F)F)cc2)n2c1nc1ccccc12	–	17600	170	–	3320	–	–	103	–	–	7.51	> 10000	< 40	0.88	150	> 99	110	> 2.5	> 2.5	> 99	half-life [10]: 11.4 h; logD [13]: 5.34; MST (Plasmodium berghei [14]): 12 days; clearance [15]: 0.97 mL/min/kg; Time [17]: > 20 h; Vd [20]: 0.9 L/kg; bioavailability [22]: 2%; AUC [23]: 79.6 µM·h; Cmax [24]: 1100 nM; Ratio [25]: 6; AUC [26]: 19.4 µM·h; solubility [27]: < 5 µM; half-life [28]: 7.86 h; Tmax [29]: 5 h; inhibition in vivo at 50 mg/kg (Plasmodium berghei [30]): 98%
N#Cc1c(C(F)(F)F)cc(NCc2cccc(F)c2)n2c1nc1cc(Cl)c(Cl)cc12	1.2	7030	190	0.5	270	100	> 2.5	37	1.98	84	6.53	> 10000	< 40	0.79	150	–	70	–	–	–	–
N#Cc1c(C(F)(F)F)cc(NCc2ccccc2F)n2c1nc1cc(Cl)c(Cl)cc12	–	4300	170	–	370	–	–	25	–	–	5.49	> 10000	< 40	0.82	140	97	50	> 2.5	1.98	84	logD [13]: 4.16; MST (Plasmodium berghei [14]): 14 days; solubility [27]: < 5 µM; inhibition in vivo at 50 mg/kg (Plasmodium berghei [30]): 99.9%
CCN(CC)CCCC(C)Nc1ccnc2cc(Cl)ccc12 (centres undefined) [CHLOROQUINE]	–	–	–	–	–	–	–	–	–	–	–	–	–	–	–	–	–	–	–	–	IC50 (Hemozoin): 18000 nM; MST (Plasmodium berghei [31]): 21 days
N#Cc1c(C(F)(F)F)cc(NCc2ccco2)n2c1nc1cc(Cl)c(Cl)cc12	–	4840	440	–	2000	–	–	10	–	–	6.82	> 10000	< 40	0.52	230	100	60	> 2.5	0.833	66	–
